The source made the active and inactive calls. No cut-off for these calls is given here.
What was measured:
[1] = test system: A549; test: Anticancer activity against human A549 cells assessed as growth inhibition at 100 uM after 24 hrs by sulforhodamine B assay; assay type: functional; conditions: A549, 24 h
[2] = Anticancer activity against human PC3 cells assessed as growth inhibition at 100 uM after 24 hrs by sulforhodamine B assay; assay type: functional; conditions: PC-3, 24 h
[3] = Anticancer activity against human HCT116 cells assessed as growth inhibition at 100 uM after 24 hrs by sulforhodamine B assay; assay type: functional; conditions: HCT-116, 24 h
[4] = Anticancer activity against human HT1080 cells assessed as growth inhibition at 100 uM after 24 hrs by sulforhodamine B assay; assay type: functional; conditions: HT-1080, 24 h
[5] = Anticancer activity against human HCT116 cells assessed as growth inhibition after 24 hrs by sulforhodamine B assay; assay type: functional, cell-based; conditions: HCT-116, 24 h
Procedure, shortened: (§1)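 SRB assay on human cancer cell lines over a range of concentrations; inhibitory values calculated from concentration–response data, mean ± SD of three experiments.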

[6] = test system: T47D; test: Anticancer activity against human T47D cells assessed as growth inhibition after 24 hrs by sulforhodamine B assay; assay type: functional, cell-based; procedure, shortened: as §1
[7] = test system: A549; test: Anticancer activity against human A549 cells assessed as growth inhibition after 24 hrs by sulforhodamine B assay; assay type: functional, cell-based; conditions: A549, 24 h; procedure, shortened: as §1
[8] = Anticancer activity against human PC3 cells assessed as growth inhibition after 24 hrs by sulforhodamine B assay; assay type: functional, cell-based; conditions: PC-3, 24 h; procedure, shortened: as §1
[9] = Cytotoxicity against human FR2 cells assessed as growth inhibition after 24 hrs by sulforhodamine B assay; assay type: cell-based; conditions: FR2, 24 h
[10] = test system: HCT-116; test: Anticancer activity against human HCT116 cells assessed as inhibition of colony formation at 1 to 5 uM after 48 hrs by clonogenic assay; assay type: functional, cell-based
Procedure, shortened: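 HCT-116 cells treated at 1, 2.5 and 5 μM, then reseeded at suitable dilution (500 cells for untreated control) in six-well plates to form colonies over 1-3 weeks; survival fraction expressed relative to untreated control; paclitaxel positive control.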

[11] = test system: HCT-116; test: Induction of apoptosis in human HCT116 cells assessed as increase in apoptotic body formation after 48 hrs by DAPI staining based fluorescence microscopy; assay type: functional, cell-based
Procedure, shortened: (§2)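 HCT-116 cells exposed to 1, 2.5 and 5 μM for 48 h, nuclei stained with DAPI and examined by fluorescence microscopy for chromatin condensation and apoptotic bodies; untreated and paclitaxel controls.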

[12] = test system: HCT-116; test: Induction of apoptosis in human HCT116 cells assessed as chromatin condensation after 48 hrs by DAPI staining based fluorescence microscopy; assay type: functional, cell-based; procedure, shortened: as §2
[13] = test system: HCT-116; test: Induction of apoptosis in human HCT116 cells assessed as loss of mitochondrial membrane potential after 48 hrs by rhodamine 123 staining based confocal microscopy; assay type: functional, cell-based
Procedure, shortened: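 Rhodamine-123 staining of HCT-116 cells treated at 1, 2.5 and 5 μM; mitochondrial fluorescence intensity read by laser scanning confocal microscopy; paclitaxel (50 nM) positive control; mean ± SD.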

[14] = test system: HCT-116; test: Induction of apoptosis in human HCT116 cells assessed as PARP cleavage at 1 to 5 uM after 48 hrs by Western blot analysis; assay type: functional, cell-based
Procedure, shortened: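 HCT-116 cells incubated 48 h at 1, 2.5 and 5 μM; intact and cleaved PARP-1 detected by western blot, β-actin loading control; paclitaxel positive control.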

[15] = test system: HCT-116; test: Induction of ROS generation in human HCT116 cells after 48 hrs by 2',7'-dichlorofluorescien diacetate staining based fluorescence microscopy; assay type: functional, cell-based
Procedure, shortened: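 HCT-116 cells exposed 48 h at 1 and 2.5 μM, loaded with DCFDA; DCF fluorescence measured by imaging and spectrofluorometry; H2O2 positive control.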

[16] = test system: HCT-116; test: Induction of apoptosis in human HCT116 cells assessed as PARP cleavage at 50 nM after 48 hrs by Western blot analysis; assay type: functional, cell-based

Compound | inhibition at 100 µM [1] [%] | inhibition at 100 µM [2] [%] | inhibition at 100 µM [3] [%] | inhibition at 100 µM [4] [%] | also measured
COC(=O)[C@@]1(C)C(=O)/C(=C/c2ccc([N+](=O)[O-])cc2)C[C@]2(C)[C@H]3CC=C4[C@@H]5[C@@H](C)[C@H](C)CC[C@]5(C)CC[C@@]4(C)[C@]3(C)CC[C@@H]12 | 47 | 52 | 30 | 36 | –
COC(=O)[C@@]1(C)C(=O)/C(=C/c2ccc(Cl)cc2)C[C@]2(C)[C@H]3CC=C4[C@@H]5[C@@H](C)[C@H](C)CC[C@]5(C)CC[C@@]4(C)[C@]3(C)CC[C@@H]12 | 7 | 10 | 0 | 6 | –
COC(=O)[C@@]1(C)C(=O)/C(=C/c2cc(OC)cc(OC)c2)C[C@]2(C)[C@H]3CC=C4[C@@H]5[C@@H](C)[C@H](C)CC[C@]5(C)CC[C@@]4(C)[C@]3(C)CC[C@@H]12 | 55 | 41 | 21 | 17 | –
COC(=O)[C@@]1(C)C(=O)/C(=C/c2ccc(Cl)cc2Cl)C[C@]2(C)[C@H]3CC=C4[C@@H]5[C@@H](C)[C@H](C)CC[C@]5(C)CC[C@@]4(C)[C@]3(C)CC[C@@H]12 | 97 | 79 | 49 | 100 | IC50 [5]: > 100 µM; IC50 [6]: > 100 µM; IC50 [7]: 56.1 µM; IC50 [8]: 69.5 µM; IC50 [9]: > 100 µM
COC(=O)[C@@]1(C)C(=O)/C(=C/c2ccncc2)C[C@]2(C)[C@H]3CC=C4[C@@H]5[C@@H](C)[C@H](C)CC[C@]5(C)CC[C@@]4(C)[C@]3(C)CC[C@@H]12 | 99 | 100 | 100 | 95 | IC50 [5]: 1.84 µM; IC50 [6]: 1.26 µM; IC50 [7]: 2.13 µM; IC50 [8]: 1.96 µM; IC50 [9]: 21.4 µM; inhibition [10]: Dose-dependent effect; Activity [11]: Dose-dependent effect; Activity [12]: Dose-dependent effect; Activity [13]: Dose-dependent effect; Activity [14]: Active; Activity [15]: Dose-dependent effect
COC(=O)[C@@]1(C)C(=O)CC[C@]2(C)[C@H]3CC=C4[C@@H]5[C@@H](C)[C@H](C)CC[C@]5(C)CC[C@@]4(C)[C@]3(C)CC[C@@H]12 | 56 | 44 | 58 | 21 | –
COC(=O)[C@@]1(C)C(=O)/C(=C/c2ccc(C)cc2)C[C@]2(C)[C@H]3CC=C4[C@@H]5[C@@H](C)[C@H](C)CC[C@]5(C)CC[C@@]4(C)[C@]3(C)CC[C@@H]12 | 28 | 11 | 20 | 26 | –
COC(=O)[C@@]1(C)C(=O)/C(=C/c2ccc3ccccc3n2)C[C@]2(C)[C@H]3CC=C4[C@@H]5[C@@H](C)[C@H](C)CC[C@]5(C)CC[C@@]4(C)[C@]3(C)CC[C@@H]12 | 37 | 44 | 37 | 43 | –
COC(=O)[C@@]1(C)C(=O)/C(=C/c2ccccn2)C[C@]2(C)[C@H]3CC=C4[C@@H]5[C@@H](C)[C@H](C)CC[C@]5(C)CC[C@@]4(C)[C@]3(C)CC[C@@H]12 | 100 | 100 | 100 | 95 | IC50 [5]: 7.2 µM; IC50 [6]: 15.6 µM; IC50 [7]: 26.1 µM; IC50 [8]: 24.4 µM; IC50 [9]: 59 µM
COC(=O)[C@@]1(C)C(=O)/C(=C/c2ccccc2F)C[C@]2(C)[C@H]3CC=C4[C@@H]5[C@@H](C)[C@H](C)CC[C@]5(C)CC[C@@]4(C)[C@]3(C)CC[C@@H]12 | 47 | 44 | 0 | 23 | –
COC(=O)[C@@]1(C)C(=O)/C(=C/c2ccccc2[N+](=O)[O-])C[C@]2(C)[C@H]3CC=C4[C@@H]5[C@@H](C)[C@H](C)CC[C@]5(C)CC[C@@]4(C)[C@]3(C)CC[C@@H]12 | 42 | 11 | 21 | 100 | –
COC(=O)[C@@]1(C)C(=O)/C(=C/c2ccccc2Cl)C[C@]2(C)[C@H]3CC=C4[C@@H]5[C@@H](C)[C@H](C)CC[C@]5(C)CC[C@@]4(C)[C@]3(C)CC[C@@H]12 | 0 | 25 | 0 | 21 | –
COC(=O)[C@@]1(C)C(=O)/C(=C/c2c(Cl)cccc2Cl)C[C@]2(C)[C@H]3CC=C4[C@@H]5[C@@H](C)[C@H](C)CC[C@]5(C)CC[C@@]4(C)[C@]3(C)CC[C@@H]12 | 74 | 24 | 57 | 99 | –
COC(=O)[C@@]1(C)C(=O)/C(=C/c2ccc(OC(F)(F)F)cc2)C[C@]2(C)[C@H]3CC=C4[C@@H]5[C@@H](C)[C@H](C)CC[C@]5(C)CC[C@@]4(C)[C@]3(C)CC[C@@H]12 | 14 | 35 | 0 | 78 | –
COC(=O)[C@@]1(C)C(=O)/C(=C/c2cc(C(F)(F)F)cc(C(F)(F)F)c2)C[C@]2(C)[C@H]3CC=C4[C@@H]5[C@@H](C)[C@H](C)CC[C@]5(C)CC[C@@]4(C)[C@]3(C)CC[C@@H]12 | 5 | 7 | 10 | 0 | –
COC(=O)[C@@]1(C)C(=O)/C(=C/c2cccc([N+](=O)[O-])c2)C[C@]2(C)[C@H]3CC=C4[C@@H]5[C@@H](C)[C@H](C)CC[C@]5(C)CC[C@@]4(C)[C@]3(C)CC[C@@H]12 | 0 | 10 | 6 | 13 | –
CC(=O)O[C@H]1C(=O)[C@@]2(C)[C@H]([C@H](OC(=O)c3ccccc3)[C@]3(O)C[C@H](OC(=O)[C@H](O)[C@@H](NC(=O)c4ccccc4)c4ccccc4)C(C)=C1C3(C)C)[C@]1(OC(C)=O)CO[C@@H]1C[C@@H]2O | – | – | – | – | Activity [11]: Active; Activity [16]: Active
COC(=O)[C@@]1(C)C(=O)/C(=C/c2cccs2)C[C@]2(C)[C@H]3CC=C4[C@@H]5[C@@H](C)[C@H](C)CC[C@]5(C)CC[C@@]4(C)[C@]3(C)CC[C@@H]12 | 42 | 19 | 40 | 37 | –
COC(=O)[C@@]1(C)C(=O)/C(=C/c2ccco2)C[C@]2(C)[C@H]3CC=C4[C@@H]5[C@@H](C)[C@H](C)CC[C@]5(C)CC[C@@]4(C)[C@]3(C)CC[C@@H]12 | 48 | 44 | 18 | 16 | –
COC(=O)[C@@]1(C)C(=O)/C(=C/c2cccc(Br)c2)C[C@]2(C)[C@H]3CC=C4[C@@H]5[C@@H](C)[C@H](C)CC[C@]5(C)CC[C@@]4(C)[C@]3(C)CC[C@@H]12 | 14 | 6 | 8 | 15 | –
COC(=O)[C@@]1(C)C(=O)/C(=C/c2ccc(F)c(Br)c2)C[C@]2(C)[C@H]3CC=C4[C@@H]5[C@@H](C)[C@H](C)CC[C@]5(C)CC[C@@]4(C)[C@]3(C)CC[C@@H]12 | 47 | 40 | 27 | 43 | –
COC(=O)[C@@]1(C)C(=O)/C(=C/c2ccc(F)cc2F)C[C@]2(C)[C@H]3CC=C4[C@@H]5[C@@H](C)[C@H](C)CC[C@]5(C)CC[C@@]4(C)[C@]3(C)CC[C@@H]12 | 33 | 20 | 32 | 0 | –
